Assay results reported in ChEMBL document CHEMBL1152379, “Synthesis and evaluation of 3''- and 4''-deoxy and -fluoro analogs of the immunostimulatory glycolipid, KRN7000” (Bioorg Med Chem Lett, 2009).

What was measured:
Type in all cases: functional, cell-based
iNKT [1] = assay: Immunostimulatory activity in iNKT hybridoma 1.4 cells expressing TCR Vbeta10 assessed as IL2 level by ELISA
Method in brief: (§1)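 Glycolipid pulsed at indicated amounts onto 1 × 10^5 A20 B lymphoma cells transfected to overexpress mouse CD1d, overnight. APCs washed, then cocultured with 2 × 10^5 Vα14 iNKT hybridoma cells (2H4 Vβ7, 1.2 Vβ8.2, 1.4 Vβ10) overnight. Supernatant IL-2 measured by ELISA as TCR-recognition readout. Dose-response curves, representative of three similar experiments.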

iNKT [2] = assay: Immunostimulatory activity in iNKT hybridoma 1.2 cells expressing TCR Vbeta8.2 assessed as IL2 level by ELISA; method in brief: as §1
iNKT [3] = assay: Immunostimulatory activity in iNKT hybridoma 2H4 cells expressing TCR Vbeta7 assessed as IL2 level by ELISA; method in brief: as §1

SMILES | Activity (iNKT [1]) | Activity (iNKT [2]) | Activity (iNKT [3])
CCCCCCCCCCCCCCCCCCCCCCCCCC(=O)N[C@@H](CO[C@H]1O[C@H](CO)[C@H](F)[C@H](O)[C@H]1O)[C@H](O)CCCCCCCCCCCCCCC | Dose-dependent effect | Dose-dependent effect | Dose-dependent effect
CCCCCCCCCCCCCCCCCCCCCCCCCC(=O)N[C@@H](CO[C@H]1O[C@H](CO)[C@H](O)[C@H](O)[C@H]1O)[C@H](O)[C@H](O)CCCCCCCCCCCCCC | Dose-dependent effect | Dose-dependent effect | Dose-dependent effect
CCCCCCCCCCCCCCCCCCCCCCCCCC(=O)N[C@@H](CO[C@H]1O[C@H](CO)[C@H](O)[C@H](F)[C@H]1O)[C@H](O)CCCCCCCCCCCCCCC |  | Dose-dependent effect | Dose-dependent effect
CCCCCCCCCCCCCCCCCCCCCCCCCC(=O)N[C@@H](CO[C@H]1O[C@H](CO)[C@H](O)C[C@H]1O)[C@H](O)CCCCCCCCCCCCCCC |  | Dose-dependent effect | Dose-dependent effect
CCCCCCCCCCCCCCCCCCCCCCCCCC(=O)N[C@@H](CO[C@H]1O[C@H](CO)C[C@H](O)[C@H]1O)[C@H](O)CCCCCCCCCCCCCCC |  | Dose-dependent effect | Dose-dependent effect
CCCCCCCCCCCCCCCCCCCCCCCCCC(=O)N[C@@H](CO[C@H]1O[C@H](CO)[C@H](O)[C@H](O)[C@H]1O)[C@H](O)CCCCCCCCCCCCCCC | Dose-dependent effect | Dose-dependent effect | Dose-dependent effect
